C2C12 statin = suppressors of simvastatin-induced myotoxicity in C2C12 myotubes | rescue of ATP level, % at 7.49 µM | AID 602340 | 0.78% of 330,000 active | ATP luminescence, 48 h; scaled: DMSO 0, geranylgeraniol control 100;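 active = mean ATP rescue above about 67%, or every replicate alone reaching that limit, limit read from the data, passing the limit was not always enough; inconclusive = no clear call, values can overlap the other calls; inactive = mean under the limit and some replicate under it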;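 note: myotubes were challenged with 10 µM simvastatin during compound exposure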
Cneo AK release = Cryptococcus neoformans lysis via adenylate kinase release. lysis activity, % at 15 µM. 0.2% of 360,000 active. C. neoformans lysis, adenylate kinase release luminescence, 4 h; normalised: neutral wells 0, clomiphene wells 100;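 active = mean lysis activity across replicates of at least 80%, whatever share of replicates individually reach that level; inactive = mean lysis activity below 80%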
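Test system: log-phase Cryptococcus neoformans yeast cells; Quantity: yeast cell density of 5 × 10^6 cells/mL; Buffer or medium: YPD; Doses: single compound concentration per well; Timing: 4 h at 37 °C static, read 1 h later; Measured by: AK luminescence; Read-out basis: lysis from increased AK signal; Control set: Clomiphene as positive control.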
Xi reactivation = activators of X-chromosome reactivation in mouse fibroblasts | activation, % at 7.58 µM | 0.055% of 360,000 active | AID 743238 | XiGFP mouse fibroblasts, % GFP-positive cells imaging, 3 d; cells co-treated with 5-aza-dC sensitizer; scaled so ellipticine positive control = 100%;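 active = mean normalized replicate activation at least 10% and every replicate at or above 10%; inconclusive = only one of the two criteria met; inactive = mean below 10% and not all replicates reach 10%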;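 note: 0% = median of on-plate neutral control wells and 100% = ellipticine 6 µM median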
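Schedule: 3 d treatment, 15 min room-temperature fixation; system: 68-5-11 XiGFP fibroblast line; buffer or medium: DMEM plus 5-aza-dC sensitizer; control set: ellipticine 6 µM positive control; compound: one concentration, pinned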
DENV2 CPE rescue = inhibitors of DENV2 cytopathic effect | DENV2-infected cells, cytopathic effect rescue, plate reader | CPE inhibition, % at 9.99 µM | 1.7% of 350,000 active | AID 651640; in the data active = CPE inhibition above about 20%, passing the limit was not always enough; inconclusive = no clear call, values can overlap the other calls; tested in BHK-21 cells;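 note: 0% = median of neutral control wells and 100% = median of positive control wells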
* = called active by the depositor; ? = inconclusive; . = no result given. In the library only some 2.1% were active in any assay of this set; here they are far more common.

SMILES	C2C12 statin	Cneo AK release	Xi reactivation	DENV2 CPE rescue
O=C(NCc1nc2ccccc2[nH]1)C1=C[C@H](c2ccc(C(F)(F)F)cc2)C[C@H](OCCCCO)O1	1.2	-1.6	0.1	21.3*
CN(C)C(=O)c1cccc(-c2ccc([C@@H]3[C@@H](CO)N4C(=O)CN(C(=O)CC5CC5)C[C@@H]34)cc2)c1	.	.	0.5	-1.5
Cc1cc(C)cc(C(O)c2ncc(-c3ccc4ccccc4c3)[nH]2)c1 (stereo not given)	6.2	27.3	0.0	-3.6
COc1ccc([C@H]2C/C=C\C[C@H](c3ccccc3)NC(=O)CCC(=O)N2)c(OC)c1	.	.	0.0	.
Cc1ncc([N+](=O)[O-])n1CC(=O)Nc1ccc(F)c(F)c1	-0.6	-0.6	0.0	35.2*
Cc1cc(N/N=C/c2ccc([N+](=O)[O-])o2)nc2ccccc12	.	.	42.6*	1.6
C[C@@H](CN1C2=NC[C@H](Cc3ccc(O)cc3)N2C[C@H]1Cc1ccc(O)cc1)NC(=O)CCC1CCCCC1	-4.3	5.2	0.0	-13.0
C[C@H](CO)N1C[C@H](C)[C@@H](CN(C)S(=O)(=O)c2cccs2)OCCCC[C@H](C)Oc2ccc(N(C)C)cc2C1=O	-22.6	5.1	-0.1	-5.9
COc1ccc(S(=O)(=O)Nc2ccc3c(c2)CC(=O)N([C@H](C)CO)C[C@@H](C)[C@@H](CN(C)Cc2ccc(-c4ccccc4)cc2)O3)cc1	54.8	-1.9	-0.8	?
C[C@@H]1CN([C@H](C)CO)C(=O)c2cc(NC(=O)Cn3cnnn3)ccc2O[C@H]1CN(C)Cc1ccc2c(c1)OCO2	12.2	3.1	0.0	21.1*
COc1ccc(CC(=O)Nc2ccc(-c3cn4ccccc4n3)cc2)cc1	111.2*	-6.3	.	.
C[C@@H]1CN([C@H](C)CO)C(=O)Cc2cc(NS(=O)(=O)c3ccccc3)ccc2O[C@H]1CN(C)Cc1ccc(Oc2ccccc2)cc1	31.7	-2.3	0.1	?
C[C@H]1CN([C@@H](C)CO)C(=O)Cc2cc(NC(=O)Nc3cccc4ccccc34)ccc2O[C@H]1CN(C)Cc1ccc(Oc2ccccc2)cc1	21.7	3.4	-0.5	-7.1
CS(=O)(=O)N1CCN(C(=O)c2c(F)cccc2F)CC1	19.9	.	.	.
COc1cccc(S(=O)(=O)N2C[C@@H](O)COC[C@H]3O[C@H](CC(=O)Nc4ccccc4)CC[C@@H]32)c1	-14.4	111.7*	-0.1	12.2
Cc1ncc([N+](=O)[O-])n1CC(=O)Nc1ccc(Cl)cc1	4.9	1.7	0.2	1.3
CCOC(=O)C1CCN(C(=O)COC(=O)c2ccc([N+](=O)[O-])o2)CC1	-1.3	-0.8	0.0	76.3*
COCCN(C(=O)COC(=O)CCOc1ccccc1)c1c(N)n(Cc2ccccc2)c(=O)[nH]c1=O	2.4	0.1	0.3	-5.5
C[C@@H](NC(=O)C[C@H]1C[C@@H]2c3cc(NC(=O)CN(C)C)ccc3O[C@@H]2[C@H](CO)O1)c1ccccc1	3.3	55.2	0.4	-0.2
CC(CN1CCN(Cc2ccccc2)CC1)c1ccccc1 (stereo not given)	-3.3	-1.9	0.1	-5.5
Cc1ccc(O)c(C(=O)c2cc(C#N)c(=O)n(CC3CCCO3)c2)c1 (stereo not given)	95.3*	.	.	.
O=C1c2ccccc2C(=O)N1CN(C(=O)COc1ccccc1)c1ccc(F)cc1	114.2*	1.4	0.0	-7.9
CCCNC(=O)N1C[C@@H]2[C@H](c3ccccc31)[C@@H](CO)N2C(=O)Nc1ccccc1	1.4	54.9	0.3	.
C/C=C/c1ccc(C2[C@H]3CNC[C@@H]2N3Cc2cc(OC)cc(OC)c2)cc1 (stereo not given in full)	.	.	0.0	-1.4
CCCOc1ccc(/C=N/NC(=O)CN2CCCCC2)cc1OCC	-4.4	-2.9	0.0	0.1
SMILES	C2C12 statin	Cneo AK release	Xi reactivation	DENV2 CPE rescue
CN(C)c1ccc2c(c1)[C@@H]1C[C@@H](CC(=O)NCc3ccccc3F)O[C@H](CO)[C@@H]1O2	-4.5	-1.5	0.1	-0.8
CO[C@@H]1CN(C)C(=O)c2cc(NC(=O)NC(C)C)ccc2OC[C@H](C)N(Cc2ccc(-c3ccccn3)cc2)C[C@@H]1C	23.4	-4.8	0.5	6.1
C[C@@H]1CN([C@@H](C)CO)C(=O)c2cccc(NC(=O)Nc3ccccc3)c2O[C@@H]1CN(C)CC1CCCCC1	37.3	-2.7	0.0	35.9*
C=CCOC(=O)c1ccc(-n2cnc(C)n2)nc1	.	.	0.1	.
O=C(c1cccs1)N1CCN(C2CCCCC2)CC1	1.3	-1.2	.	.
O=C(Nc1cccc(S(=O)(=O)N2CCCCCC2)c1)c1ccc2ccccc2n1	.	-0.7	0.0	21.6*
C[C@H](CO)N1C[C@H](C)[C@H](CN(C)C(=O)Nc2ccc3c(c2)OCO3)Oc2ncc(C#CC(C)(C)O)cc2C1=O	-6.2	113.0*	-1.3	10.9
O=C(CN1CCN(C(=O)c2ccco2)CC1)Nc1cc(C(F)(F)F)ccc1Cl	104.2*	0.8	.	.
c1ccc(-c2ccccc2OCCCN2CCOCC2)cc1	.	.	0.0	-0.8
COc1ccc2c3c([nH]c2c1)[C@@H](CO)N(C(=O)c1cccnc1)CC31CN(Cc2ccccc2)C1	.	.	0.1	35.1*
COc1ccc2c3c([nH]c2c1)[C@H](CO)N(C(=O)Nc1ccc(F)cc1)CC31CN(S(=O)(=O)c2ccccc2)C1	.	.	0.2	1.0
COc1ccc(S(=O)(=O)Nc2ccc3c(c2)C(=O)N([C@@H](C)CO)C[C@@H](C)[C@H](CN(C)S(=O)(=O)c2ccc(F)cc2)O3)cc1	.	1.4	0.0	-1.9
C[C@H](CO)N1C[C@H](C)[C@@H](CN(C)CC2CCCCC2)OCCCC[C@H](C)Oc2ccc(NC(=O)c3ccccc3)cc2C1=O	.	2.4	-0.1	-3.5
CN1c2ccc(C#Cc3cccnc3)cc2[C@H]2[C@H](CCN2S(=O)(=O)c2ccc(F)cc2)[C@@H]1CO	-14.4	5.2	0.1	-6.0
CC(/C=N/N1CCN(c2ccccn2)CC1)=C\c1ccccc1	.	-1.7	0.0	22.8*
Cc1ccccc1S(=O)(=O)N1CC[C@@H]2[C@H]1c1cc(-c3ccc(F)cc3)ccc1N(C)[C@H]2CO	-23.4	-3.0	-0.1	1.2
COc1cccc(CN(C)C[C@@H]2OCc3ccccc3-c3c(n(C)c4ccccc34)C(=O)N([C@@H](C)CO)C[C@@H]2C)c1	.	.	-0.2	-17.4
CC1(C)Cc2c(cnn2-c2ccc(F)cc2)C(NC(=O)c2ccc(=O)oc2)C1 (stereo not given)	-4.0	1.2	0.0	70.1*
COc1ccccc1-c1cnc2c(c1)C(=O)N([C@@H](C)CO)C[C@H](C)[C@H](CN(C)C(=O)c1ccccc1)O2	50.1	-5.4	-0.5	-1.5
C[C@H](CO)N1C[C@H](C)[C@H](CN(C)Cc2ccc(C(=O)Nc3ccccc3N)cc2)Oc2ccc(N(C)C)cc2C1=O	83.4*	-1.8	-0.7	-12.8
C[C@@H](CO)NC(=O)c1ccc2c3n(nc2c1)-c1ccccc1CO3	-9.4	-5.5	0.0	39.8*

Screening results from PubChem BioAssay.
